# Results published in ChEMBL document CHEMBL2331234, “Novel analgesic/anti-inflammatory agents: 1,5-diarylpyrrole nitrooxyalkyl ethers and related compounds as cyclooxygenase-2 inhibiting nitric oxide donors” (J Med Chem, 2013).
# Active and inactive are the calls of the source. The rule behind the calls is not given here.
# What was measured:
# Aorta [1] = assay: Vasorelaxant activity in Wistar rat endothelium-removed thoracic aortic rings assessed as reduction of KCl-induced vasoconstriction at 0.001 uM to 10 uM treated after KCl-challenge relative to control; assay type: functional
# Procedure, shortened: (§1)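 Thoracic aortic rings from male Wistar rats (250-350 g), endothelium removed by rubbing; removal confirmed as <10% relaxation to ACh 10 µM in KCl 30 mM-contracted rings. Rings contracted with KCl 30 mM; at plateau, 3-fold increasing compound concentrations (1 nM-10 µM) added. Isometric tension recorded. Emax given as % of KCl tone; pIC50 as -log molar concentration halving that tone. 6-10 experiments; also run with ODQ 1 µM.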
# Rattus norvegicus [2] = assay: Antiinflammatory activity in Sprague-Dawley/Wistar rat assessed as decrease in carrageenan-induced hyperalgesia at 20 mg/kg, po administered 4 hrs after carrageenan-challenge measured after 60 mins (reference value: 33.9 +/- 3.7 g); assay type: functional
# J774 = assay: Selectivity index, ratio of IC50 for COX1 in mouse J774 cells […]; assay type: cell-based
# Rattus norvegicus [3] = assay: Antiinflammatory activity in Sprague-Dawley/Wistar rat assessed as decrease in carrageenan-induced hyperalgesia at 20 mg/kg, po administered 4 hrs after carrageenan-challenge measured after 120 mins (reference value: 31.4 +/- 3.7 g); assay type: functional
# Mus musculus = assay: Antinociceptive activity in po dosed Swiss albino mouse assessed as reduction in number of acetic acid-induced writhing counted 5 mins after acetic acid challenge counted for 10 mins; assay type: functional; conditions: read-out: MED
# Procedure, shortened: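 Male Swiss albino mice (23-25 g) dosed orally, then given 0.6% acetic acid (10 mL/kg) ip. Stretching movements counted for 10 min, starting 5 min after the acetic acid. Control group received CMC. At least 7 mice/group; mean ± SEM, ANOVA with Fisher's PLSD.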
# [4] = target: T1, Prostaglandin G/H synthase 2 (Mus musculus, UniProt Q05769); assay: Inhibition of Escherichia coli lipopolysaccharide-induced COX2 activity in mouse J774 cells assessed as decrease in PGE2 levels after 24 hrs by RIA; assay type: cell-based
# T1 sequence (Q05769 whole entry): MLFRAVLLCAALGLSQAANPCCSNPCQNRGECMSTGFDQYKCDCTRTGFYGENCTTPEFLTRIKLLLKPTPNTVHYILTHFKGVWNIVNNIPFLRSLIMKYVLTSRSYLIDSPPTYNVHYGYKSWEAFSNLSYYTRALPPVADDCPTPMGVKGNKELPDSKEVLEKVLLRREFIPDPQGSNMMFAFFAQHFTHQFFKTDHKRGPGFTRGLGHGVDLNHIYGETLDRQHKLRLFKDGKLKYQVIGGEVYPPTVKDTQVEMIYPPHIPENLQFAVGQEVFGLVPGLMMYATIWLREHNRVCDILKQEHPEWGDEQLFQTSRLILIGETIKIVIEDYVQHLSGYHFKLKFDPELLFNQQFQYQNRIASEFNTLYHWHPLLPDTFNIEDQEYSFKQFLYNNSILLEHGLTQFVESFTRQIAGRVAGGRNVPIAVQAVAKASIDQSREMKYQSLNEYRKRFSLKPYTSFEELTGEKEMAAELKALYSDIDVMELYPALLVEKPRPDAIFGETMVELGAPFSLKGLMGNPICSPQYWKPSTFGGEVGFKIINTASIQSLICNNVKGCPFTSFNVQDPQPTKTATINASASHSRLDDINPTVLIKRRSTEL
# Procedure, shortened: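 Adhered cells in DMEM/10% FBS were stimulated with E. coli LPS 10 µg/mL for 24 h with compound present at 0.01-10 µM. Supernatant PGE2 was measured by RIA. IC50 came from a variable-slope sigmoidal fit.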
# Rattus norvegicus [5] = assay: Antiinflammatory activity in Sprague-Dawley/Wistar rat assessed as decrease in carrageenan-induced paw edema at 20 mg/kg, po administered 3 hrs 30 mins after carrageenan-challenge measured after 60 mins (reference value: 2.48 +/- 0.06 mL); assay type: functional
# Rattus norvegicus [6] = assay: Antiinflammatory activity in Sprague-Dawley/Wistar rat assessed as decrease in carrageenan-induced hyperalgesia at 20 mg/kg, po administered 4 hrs after carrageenan-challenge measured after 30 mins (reference value: 34.8 +/- 3.0 g); assay type: functional
# [7] = target: T2, Prostaglandin G/H synthase 1 (Mus musculus, UniProt P22437); assay: Inhibition of arachidonic acid-induced COX1 activity in mouse J774 cells assessed as decrease in PGE2 levels incubated for 15 mins prior to arachidonic acid-challenge measured after 30 mins by RIA; assay type: cell-based
# T2 sequence (P22437 whole entry): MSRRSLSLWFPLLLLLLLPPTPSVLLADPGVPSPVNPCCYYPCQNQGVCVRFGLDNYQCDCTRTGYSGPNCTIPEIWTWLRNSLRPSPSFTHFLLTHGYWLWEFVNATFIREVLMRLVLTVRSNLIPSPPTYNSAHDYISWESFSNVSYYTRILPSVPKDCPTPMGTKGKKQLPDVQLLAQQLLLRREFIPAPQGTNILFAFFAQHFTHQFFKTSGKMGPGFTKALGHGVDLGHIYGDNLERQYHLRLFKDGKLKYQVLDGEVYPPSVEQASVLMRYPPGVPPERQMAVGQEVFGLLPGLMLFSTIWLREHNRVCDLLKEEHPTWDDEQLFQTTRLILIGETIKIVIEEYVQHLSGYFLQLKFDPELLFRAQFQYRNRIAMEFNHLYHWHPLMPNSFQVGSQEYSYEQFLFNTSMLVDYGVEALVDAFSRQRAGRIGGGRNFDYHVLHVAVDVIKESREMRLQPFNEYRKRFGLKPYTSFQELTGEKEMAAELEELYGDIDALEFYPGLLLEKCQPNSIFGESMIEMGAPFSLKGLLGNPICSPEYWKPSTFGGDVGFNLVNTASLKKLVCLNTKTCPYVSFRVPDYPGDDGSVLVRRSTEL
# Procedure, shortened: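 Cells were in DMEM with 10% FBS and adhered for 2 h at 37 °C. They were pretreated with compound (10 µM; 0.1-1 µM where inhibition exceeded 50%) for 15 min, then given 15 µM arachidonic acid for 30 min at 37 °C. Supernatant PGE2 was measured by RIA. Triplicate wells were used and the mean of three experiments reported. IC50 came from a variable-slope sigmoidal fit.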
# Aorta [8] = assay: Vasorelaxant activity in Wistar rat endothelium-removed thoracic aortic rings assessed as reduction of KCl-induced vasoconstriction at 0.001 uM to 10 uM treated after KCl-challenge in presence of guanylate cyclase inhibitor 1H-[1,2,4]-oxadiazolo[4,3-a]quinoxalin-1-one; assay type: functional, tissue-based
# Procedure, shortened: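 Endothelium-denuded aortic rings from male Wistar rats (250-350 g) were preincubated with ODQ 1 µM. Rings were contracted with KCl 30 mM, then given 3-fold increasing concentrations from 1 nM to 10 µM. Emax is the % relaxation of KCl tone. pIC50 was calculated when efficacy reached 50%, from 6-10 experiments.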
# Aorta [9] = assay: Vasorelaxant activity in Wistar rat endothelium-removed thoracic aortic rings assessed as reduction of KCl-induced vasoconstriction treated after KCl-challenge; assay type: functional, tissue-based; procedure, shortened: as §1
# Rattus norvegicus [10] = assay: Antiinflammatory activity in Sprague-Dawley/Wistar rat assessed as decrease in carrageenan-induced hyperalgesia at 40 mg/kg, po administered 4 hrs after carrageenan-challenge measured after 30 mins (reference value: 34.8 +/- 3.0 g); assay type: functional
# Rattus norvegicus [11] = assay: Antiinflammatory activity in Sprague-Dawley/Wistar rat assessed as decrease in carrageenan-induced hyperalgesia at 40 mg/kg, po administered 4 hrs after carrageenan-challenge measured after 120 mins (reference value: 31.4 +/- 3.7 g); assay type: functional
# Rattus norvegicus [12] = assay: Antiinflammatory activity in Sprague-Dawley/Wistar rat assessed as decrease in carrageenan-induced hyperalgesia at 40 mg/kg, po administered 4 hrs after carrageenan-challenge measured after 60 mins (reference value: 33.9 +/- 3.7 g); assay type: functional
# Rattus norvegicus [13] = assay: Antiinflammatory activity in Sprague-Dawley/Wistar rat assessed as decrease in carrageenan-induced paw edema at 40 mg/kg, po administered 3 hrs 30 mins after carrageenan-challenge measured after 60 mins (reference value: 2.48 +/- 0.06 mL); assay type: functional
SMILES,Emax (Aorta [1]),Activity (Rattus norvegicus [2]) [g],Ratio IC50 (J774),Activity (Rattus norvegicus [3]) [g],minimal effective dose (Mus musculus) [mg/kg],IC50 [4] [µM],Activity (Rattus norvegicus [5]) [mL],Activity (Rattus norvegicus [6]) [g],IC50 [7] [µM],Activity (Aorta [8]),IC50 (Aorta [9]) [µM],pIC50 (Aorta [9]),Activity (Rattus norvegicus [10]) [g],Activity (Rattus norvegicus [11]) [g],Activity (Rattus norvegicus [12]) [g],Activity (Rattus norvegicus [13]) [mL],Activity (Aorta [9])
Cc1c(CCOCCCO)cc(-c2ccc(S(C)(=O)=O)cc2)n1-c1ccccc1,inactive,50.3,> 1.11,46.6,20,8.99,1.86,52.9,> 10,–,–,–,–,–,–,–,–
Cc1c(CCOCCO)cc(-c2ccc(S(C)(=O)=O)cc2)n1-c1ccccc1,inactive,49.2,–,37.8,10,–,1.34,56.6,> 10,–,–,–,–,–,–,–,–
Cc1c(CCOCCCO[N+](=O)[O-])cc(-c2ccc(S(C)(=O)=O)cc2)n1-c1ccccc1,48%,51.6,> 667,45.6,20,–,1.8,53.7,> 10,inactive,≥ 10,Dose-dependent effect,–,–,–,–,–
Cc1c(CCOCCCO)cc(-c2ccc(S(C)(=O)=O)cc2)n1-c1cccc(F)c1,inactive,–,15.4,–,–,0.24,–,–,3.7,–,–,–,–,–,–,–,–
Cc1c(CCOCCO[N+](=O)[O-])cc(-c2ccc(S(C)(=O)=O)cc2)n1-c1ccc(F)c(F)c1,–,46.9,> 10.9,38.8,20,–,2.19,44.6,> 10,inactive,≥ 10,Dose-dependent effect,49.5,35.3,42.5,2.1,–
O=[N+]([O-])OCC(CO[N+](=O)[O-])O[N+](=O)[O-] [NITROGLYCERIN],93%,–,–,–,–,–,–,–,–,–,–,–,–,–,–,–,–
Cc1c(CCOCCCO)cc(-c2ccc(S(C)(=O)=O)cc2)n1-c1ccc(F)cc1,inactive,–,> 10.6,–,–,–,–,–,> 10,–,–,–,–,–,–,–,–
Cc1c(CCOCCCO[N+](=O)[O-])cc(-c2ccc(S(C)(=O)=O)cc2)n1-c1cccc(F)c1,inactive,–,126,–,–,0.023,–,–,2.9,–,–,–,–,–,–,–,–
Cc1c(CCOCCO)cc(-c2ccc(S(C)(=O)=O)cc2)n1-c1cccc(F)c1,inactive,48.6,> 217,37.2,20,–,2.46,46.9,> 10,–,–,–,51.4,39.5,45.3,2.12,–
Cc1c(CCOCCO[N+](=O)[O-])cc(-c2ccc(S(C)(=O)=O)cc2)n1-c1ccccc1,–,55.3,> 588,48.7,10,–,1.45,54.2,> 10,inactive,6.03,–,–,–,–,–,Dose-dependent effect
Cc1c(CCOCCCO[N+](=O)[O-])cc(-c2ccc(S(C)(=O)=O)cc2)n1-c1ccc(F)cc1,inactive,–,> 52.6,–,–,–,–,–,> 10,–,–,–,–,–,–,–,–
Cc1c(CCOCCO)cc(-c2ccc(S(C)(=O)=O)cc2)n1-c1ccc(F)c(F)c1,inactive,46.7,> 23.8,41.4,20,–,2.16,43.6,> 10,–,–,–,53.2,49.3,55.2,1.96,–
